A short description of assay [1]: Inhibitory activity against colchicine resistant parent primary liver carcinoma (PLC) cell line PLC/PRF/5. In kind it is functional, Homo sapiens. Put shortly:
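PLC/PRF/5 cells were precultured 24 h at 37 °C in 5% CO₂ in 96-well plates, then given colchicine at 0.5 μg/mL. Test compounds were added in dilutions of 10⁻²–10⁻⁶ μg/mL and incubated 72 h at 37 °C in 5% CO₂. Survival was read by MTT. IC50 is the μg/mL giving 50% growth inhibition of the colchicine-resistant cells.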

Assay [2] in a line: Inhibitory activity against the primary liver carcinoma (PLC) cell line PLC/PRF/5. In kind it is functional, Homo sapiens.

Each structure is given as a SMILES string. In brackets after ≈: the same amount, converted by molar mass.

Results on 15 molecules are retold here after ChEMBL document CHEMBL1135672, “QSAR evaluation of the Ch'an Su and related bufadienolides against the colchicine-resistant primary liver carcinoma cell line PLC/PRF/5(1)” (J Med Chem, 2002).

`C[C@]12CC[C@H](O)C[C@H]1CC[C@@H]1[C@@H]2CC[C@]2(C)C(/C(=C/CO)CO)C[C@H]3O[C@]132` (stereo not given in full): the half-inhibitory concentration (IC50) in assay [1] and in assay [2] was above 50 µg/mL throughout.

With `CC(=O)O[C@H]1CC[C@@]2(C)[C@H](CC[C@@H]3[C@@H]2CC[C@]2(C)[C@@H](c4ccc(=O)oc4)C[C@H](O)[C@]32O)C1`, the figures for the IC50 in assay [1] and in assay [2] were 5.6 µg/mL (≈ 12.6 µM) and 0.71 µg/mL (≈ 1.6 µM), respectively.

Take `COC(=O)C/C=C/C1=CO[C@]23CCC1[C@@]2(C)C[C@@H](OC(C)=O)[C@H]1[C@H]3CC[C@@H]2C[C@@H](OC(C)=O)CC[C@@]21C`: the values for the IC50 in assay [1] and in assay [2] were 20 µg/mL (≈ 38.9 µM) and 9.7 µg/mL (≈ 18.8 µM), respectively.

As to `CC(=O)O[C@H]1[C@H]2O[C@]23[C@@H]2CC[C@@H]4C[C@@H](OC(=O)CCC(=O)O)CC[C@]4(C)[C@H]2CC[C@]3(C)[C@H]1c1ccc(=O)oc1`, the concentration for half-maximal inhibition (IC50) in assay [1] was 0.96 µg/mL (≈ 1.77 µM); in assay [2], 0.85 µg/mL (≈ 1.57 µM).

Take `CC(=O)O[C@H]1[C@H]2O[C@]23[C@@H]2CC[C@@H]4C[C@@H](OC(=O)CCCCCCC(=O)O)CC[C@]4(C)[C@H]2CC[C@]3(C)[C@H]1c1ccc(=O)oc1`: the IC50 in assay [1] came to 0.06 µg/mL (≈ 0.1 µM); in assay [2], 0.01 µg/mL (≈ 0.0167 µM).

In the case of `C[C@]12CC[C@@H](O)C[C@H]1CC[C@@H]1[C@@H]2CC[C@]2(C)[C@@H](c3ccc(=O)oc3)C[C@H]3O[C@]132`, the half-maximal inhibitory concentration (IC50) in assay [1] was 43 µg/mL (≈ 112 µM); in assay [2], 8.3 µg/mL (≈ 21.6 µM).

`COC(=O)C/C=C/C1=CO[C@]23CCC1[C@@]2(C)CC[C@H]1[C@H]3CC[C@@H]2C[C@@H](O)CC[C@@]21C`: the IC50 in assay [1] worked out at 45 µg/mL (≈ 109 µM); in assay [2], 9.1 µg/mL (≈ 21.9 µM).

As for `C=C(C)C(=O)O[C@H]1CC[C@@]2(C)[C@H](CC[C@@H]3[C@@H]2CC[C@]2(C)[C@@H](c4ccc(=O)oc4)CC[C@]32O)C1`, the IC50 in assay [1] was 0.097 µg/mL (≈ 0.213 µM); in assay [2] it was 0.059 µg/mL (≈ 0.13 µM).

For `COC(=O)C/C=C/C1=CO[C@]23C[C@H](OC(C)=O)C1[C@@]2(C)CC[C@H]1[C@H]3CC[C@@H]2C[C@@H](OC(C)=O)CC[C@@]21C`, the IC50 in assay [1] came to 50 µg/mL (≈ 97.2 µM); in assay [2], 49 µg/mL (≈ 95.2 µM).

Regarding `CC(=O)O[C@H]1CC[C@@]2(C)[C@H](CC[C@@H]3[C@@H]2CC[C@]2(C)[C@@H](c4ccc(=O)oc4)CC(=O)[C@@H]32)C1`, the IC50 in assay [1] is 1.8 µg/mL (≈ 4.22 µM); in assay [2] it was 0.55 µg/mL (≈ 1.29 µM).

`C[C@]12CC[C@@H](O)C[C@H]1CC[C@@H]1[C@@H]2CC[C@]2(C)[C@@H](c3ccc(=O)oc3)C[C@@H]3O[C@]312`: the IC50 in assay [1] amounted to 6.4 µg/mL (≈ 16.6 µM); in assay [2] it was 4.7 µg/mL (≈ 12.2 µM).

For the molecule `CC(=O)O[C@H]1CC[C@]2(C)C3CC[C@@]4(C)C(=C[C@H](OC(C)=O)[C@@H]4c4ccc(=O)oc4)C3CC[C@@H]2C1` (stereo not given in full), the half-maximal inhibitory concentration (IC50) stood at 7.3 µg/mL (≈ 15.6 µM) in assay [1] and 5 µg/mL (≈ 10.7 µM) in assay [2].

Take `CC(=O)O[C@@H]1CC[C@]2(C)C3CC[C@]4(C)[C@@H](c5ccc(=O)oc5)C[C@@H]5O[C@@]54C3CC[C@@H]2C1` (stereo not given in full): the IC50 came to 43 µg/mL (≈ 101 µM) in assay [1] and 4.7 µg/mL (≈ 11 µM) in assay [2].

For the molecule `C[C@]12CCC(=O)C[C@H]1CC[C@@H]1[C@@H]2CC[C@]2(C)[C@@H](c3ccc(=O)oc3)C[C@H]3O[C@]132`, the concentration for half-maximal inhibition (IC50) was 9.7 µg/mL (≈ 25.4 µM) in assay [1] and 5.8 µg/mL (≈ 15.2 µM) in assay [2].

`C[C@]12CC[C@H]3[C@@H](CC[C@@H]4C[C@@H](O)CC[C@@]43CO)[C@]13O[C@@H]3C[C@@H]2c1ccc(=O)oc1`: the results for the IC50 in assay [1] and in assay [2] were 8.2 µg/mL (≈ 20.5 µM) and 0.61 µg/mL (≈ 1.52 µM), respectively.
